Measurements: ChEMBL document CHEMBL3228020, “Improved antitumor effects in 3'-branched homologues of 2'-deoxythioguanosine. Synthesis and evaluation of thioguanine nucleosides of 2,3-dideoxy-3-(hydroxymethyl)-D-erythro-pentofuranose” (J Med Chem, 1979)
The source made the active and inactive calls. The rule behind the calls is not given here.

Key:
Mus musculus [1] = assay: Acid-insoluble DNA incorporation in mouse Mecca lymphosarcoma ascite tumor allografted in AKD2F1 mouse assessed per mg of DNA at 2.6 umol, ip after 4 hrs by scintillation counting analysis; assay type: functional
Procedure, shortened: (§1)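 Female AKD2F1 mice (groups of 3) bearing 4-day Mecca lymphosarcoma ascites tumors; 2.6 μmol [35S]nucleoside ip, repeated after 2 h; peritoneal cells washed out 2 h later. Acid-insoluble nucleic acid extracted in 10% NaCl at 100 °C, RNA removed by alkali; DNA digested with DNase I then phosphodiesterase I at 37 °C; paper chromatography, spots counted by scintillation.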

Mus musculus [2] = organism: Mus musculus; assay: Acid-insoluble DNA incorporation in mouse Mecca lymphosarcoma ascite tumor allografted in AKD2F1 mouse assessed as detection of [35S] in nucleoside at 2.6 umol after 4 hrs by scintillation counting analysis; assay type: functional; procedure, shortened: as §1
Mus musculus [3] = organism: Mus musculus; assay: Acid-insoluble DNA incorporation in mouse Mecca lymphosarcoma ascite tumor allografted in AKD2F1 mouse assessed as detection of [35S] in nucleotide at 2.6 umol after 4 hrs by scintillation counting analysis; assay type: functional; procedure, shortened: as §1
Mus musculus [4] = organism: Mus musculus; assay: Acid-soluble DNA incorporation in mouse Mecca lymphosarcoma ascite tumor allografted in AKD2F1 mouse assessed as detection of [35S] in nucleoside per mg of DNA at 2.6 umol after 4 hrs by scintillation counting analysis; assay type: functional
Procedure, shortened: (§2)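 Same mouse dosing as the DNA study: 2.6 μmol [35S]nucleoside ip twice, 2 h apart, to AKD2F1 mice carrying Mecca lymphosarcoma ascites; cells harvested 2 h after the second dose. Acid-soluble fraction chromatographed on paper in 5% KH2PO4 with mercaptoethanol; nucleoside and nucleotide spots scintillation-counted, expressed per mg DNA.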

Mus musculus [5] = organism: Mus musculus; assay: Acid-soluble DNA incorporation in mouse Mecca lymphosarcoma ascite tumor allografted in AKD2F1 mouse assessed as detection of [35S] in nucleotide per mg of DNA at 2.6 umol after 4 hrs by scintillation counting analysis; assay type: functional; procedure, shortened: as §2
Mus musculus [6] = organism: Mus musculus; assay: Acid-soluble DNA incorporation in mouse Mecca lymphosarcoma ascite tumor allografted in AKD2F1 mouse assessed as wheat germ 3'-nucleotidase-mediated nucleotide hydrolysis at 2.6 umol after 1 hr; assay type: functional; design: scale not given: the % may be the effect or the level left
Procedure, shortened: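 Acid-soluble fraction from mice dosed ip with 2.6 μmol [35S]nucleoside twice, 2 h apart. Aliquot treated with nucleotidase-free phosphodiesterase (pH 8.6, 1 h, 37 °C), then wheat germ 3'-nucleotidase (4 units, pH 5, 1 h, 37 °C); separated by paper chromatography and counted.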

Mus musculus [7] = organism: Mus musculus; assay: Acid-soluble DNA incorporation in mouse Mecca lymphosarcoma ascite tumor allografted in AKD2F1 mouse assessed as snake venome 5'-nucleotidase-mediated nucleotide hydrolysis at 2.6 umol after 2 hrs; assay type: functional; design: scale not given: the % may be the effect or the level left
Procedure, shortened: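 Female AKD2F1 mice bearing 4-day Mecca lymphosarcoma ascites were used in groups of three. Aliquots of the acid-soluble fraction were digested with crude Crotalus adamanteus venom (phosphodiesterase plus 5'-nucleotidase) for 2 h at 37 °C.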

[8] = Stability in RPMI 1640 assessed as formation of thioguanine after 24 hrs in presence of 10% dialyzed horse serum; assay type: physicochemical
Procedure, shortened: (§3)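 Nucleosides incubated without cells in RPMI 1640 containing 10% fetal calf serum or 10% dialyzed horse serum, 20 min or 24 h; cleavage to thioguanine monitored.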

[9] = Stability in RPMI 1640 after 24 hrs in presence of 10% fetal calf serum; assay type: physicochemical; settings: cattle; procedure, shortened: as §3
[10] = Stability in RPMI 1640 after 20 mins in presence of 10% fetal calf serum; assay type: physicochemical; settings: cattle; procedure, shortened: as §3
WIL2 [11] = assay: Stability in human WIL2 cells assessed as formation of thioguanine; assay type: ADME, cell-based
Procedure, shortened: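 WI-L2 cells incubated with labeled nucleoside; [35S]thioguanine formed was measured.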

WIL2 [12] = assay: Antiproliferative activity against human WIL2 cells assessed as decrease in cell number at 100 to 300 uM measured every 24 hrs by electronic particle counting analysis in presence of 10% dialyzed horse serum; assay type: functional, cell-based
Procedure, shortened: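 WI-L2 cells in RPMI 1640 + 10% dialyzed horse serum with penicillin/streptomycin; log-phase cells (2×10^5/mL) mixed 1:1 with double-strength drug medium at several concentrations, duplicate cultures, counted every 24 h by electronic particle counter.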

| SMILES | Activity (Mus musculus [1]) [nmol] | Activity (Mus musculus [2]) [%] | Activity (Mus musculus [3]) [%] | Activity (Mus musculus [4]) [nmol] | Activity (Mus musculus [5]) [nmol] | Activity (Mus musculus [6]) [%] | Activity (Mus musculus [7]) [%] | Stability [8] | Stability [9] | Stability [10] | Stability (WIL2 [11]) | Activity (WIL2 [12]) |
| --- | --- | --- | --- | --- | --- | --- | --- | --- | --- | --- | --- | --- |
| Nc1nc2c(ncn2[C@@H]2C[C@H](CO)[C@@H](CO)O2)c(=S)[nH]1 | 2.42 | 91 | 9 | 15.6 | 29.8 | 0 | 95.2 | Stable | Unstable | Stable | Stable | Active |
| Nc1nc2c(ncn2[C@H]2C[C@H](CO)[C@@H](CO)O2)c(=S)[nH]1 | 2.36 | 90 | 10 | 29.1 | 30.3 | 0 | 94.8 | Stable | Unstable | Stable | Stable | – |
| Nc1nc2c(ncn2[C@@H]2C[C@H](O)[C@@H](CO)O2)c(=S)[nH]1 | 0.84 | 60 | 40 | 10.4 | 6.4 | 2 | 95.7 | Stable | Unstable | Stable | Stable | Active |
